Measurements published in ChEMBL document CHEMBL4004786, “Nanomolar Antimalarial Agents against Chloroquine-Resistant Plasmodium falciparum from Medicinal Plants and Their Structure-Activity Relationships” (J Nat Prod, 2017).
pIC50: −log10 of the molar value.

system: Plasmodium falciparum; experiment: Antimalarial activity against chloroquine-resistant Plasmodium falciparum Dd2 assessed as parasite growth inhibition after 72 hrs by SYBR Green 1 assay; type: functional; settings: Dd2, 72 h
Procedure, shortened: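 Viability was read by SYBR Green I DNA quantitation and normalized to DMSO-treated untreated controls. IC50 came from nonlinear regression, averaging at least three independent experiments run in triplicate, with standard deviations.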

Structure (SMILES) | pIC50
CO[C@]12OC(=O)C(C)=C1C1=C3[C@](C)([C@@H]4C[C@@H]4[C@@]3(O)C[C@@H]3[C@]14OC(=O)C1=C4C[C@H]4[C@](O)(COC(=O)/C(C)=C/COC(=O)CCC(=O)OC1)[C@H]1C[C@H]1[C@]34C)[C@H]2O | < 4.60
C=C1[C@H]2C[C@H]2[C@@]2(C)[C@H]1[C@@H](OC(C)=O)C1=C(C)C(=O)O[C@@]13C1=C4[C@](C)([C@@H]5C[C@@H]5[C@@]4(O)C[C@H]32)[C@@H](O)C(=O)/C1=C(/C)C(=O)OC | < 4.60
COC(=O)/C(C)=C1\C(=O)[C@H](O)[C@]2(C)C3=C(C[C@@H]4[C@]5(OC(=O)C(CO)=C5C[C@H]5[C@H](COC(C)=O)[C@H]6C[C@H]6[C@]45C)[C@H]31)[C@H]1C[C@H]12 | 6.24
COC(=O)CCC(=O)OCC1=C2C[C@H]3[C@](O)(COC(=O)/C=C(\C)CO)[C@H]4C[C@H]4[C@]3(C)[C@@H]3C=C4C5=C(C6=C(C)C(=O)O[C@]6(O)[C@H](O)[C@@]5(C)[C@@H]5C[C@H]45)[C@]23OC1=O | 6.70
COC(=O)/C(C)=C1\C(=O)[C@H](O)[C@]2(C)C3=C(C[C@@H]4[C@]5(OC(=O)C(CO)=C5C[C@H]5[C@](O)(CO)[C@H]6C[C@H]6[C@]45C)[C@H]31)[C@H]1C[C@H]12 | 5.34
C=C1[C@H]2C[C@H]2[C@@]2(C)[C@H]1[C@@H](OC(C)=O)C1=C(C)C(=O)O[C@@]13C1=C4[C@@](C)(C(=O)[C@@]5(O)OC(=O)C(C)=C15)[C@@H]1C[C@@H]1[C@@]4(O)C[C@H]32 | < 4.60
C=C1[C@H]2C[C@H]2[C@@]2(C)[C@H]1[C@@H](OC(C)=O)C1=C(C)C(=O)O[C@@]13C1=C4[C@](O)(C[C@H]32)[C@H]2C[C@H]2[C@]4(C)CC(=O)/C1=C(/C)C(=O)OC | < 4.60
COC(=O)/C(C)=C1\C(=O)[C@H](O)[C@]2(C)C3=C(C[C@@H]4[C@]5(OC(=O)C(CO)=C5C[C@H]5[C@](O)(COC(=O)C=C(C)C)[C@H]6C[C@H]6[C@]45C)[C@H]31)[C@H]1C[C@H]12 | 6.68
COC(=O)/C(C)=C1\C(=O)[C@H](O)[C@]2(C)C3=C1[C@]14OC(=O)C(C)=C1C[C@H]1[C@](O)(CO)[C@H]5C[C@H]5[C@]1(C)[C@@H]4C[C@]3(OO)[C@H]1C[C@H]12 | 5.28
C=C1C(=O)O[C@]23C4=C5C(=O)[C@H](O)[C@]6(C)C4=C(C[C@H]2[C@]2(C)C(C[C@]13[C@]5(C)C(=O)OC)[C@](O)(COC(=O)/C(C)=C/C)[C@H]1C[C@H]12)[C@H]1C[C@H]16 (some centres not stated) | 5.33
COC(=O)/C(C)=C1\C(=O)[C@H](O)[C@]2(C)C3=C1[C@]14OC(=O)C5=C1C[C@H]1[C@](O)(COC(=O)/C(C)=C/COC(=O)CCC(=O)OC5)[C@H]5C[C@H]5[C@]1(C)[C@@H]4C[C@]3(O)[C@H]1C[C@H]12 | < 4.60
COC(=O)/C(C)=C1\C(=O)[C@H](O)[C@]2(C)C3=C(C[C@@H]4[C@]5(OC(=O)C(CO)=C5C[C@H]5[C@H](CO)[C@H]6C[C@H]6[C@]45C)[C@H]31)[C@H]1C[C@H]12 | 4.94
COC(=O)CCC(=O)OCC1=C2C[C@H]3[C@](O)(COC(=O)/C=C(\C)CO)[C@H]4C[C@H]4[C@]3(C)[C@@H]3C[C@@]4(OO)C5=C(C6=C(C)C(=O)O[C@]6(O)[C@H](O)[C@@]5(C)[C@@H]5C[C@@H]54)[C@]23OC1=O | 7.03
C[C@@]12C=C3OC(=O)C(CO)=C3C[C@H]1[C@@H](CO)[C@H]1C[C@H]12 | < 4.60
COC(=O)/C(C)=C1\C(=O)[C@H](O)[C@]2(C)C3=C(C[C@@H]4[C@]5(OC(=O)C(CO)=C5C[C@H]5[C@](O)(COC(=O)/C=C(\C)CO)[C@H]6C[C@H]6[C@]45C)[C@H]31)[C@H]1C[C@H]12 | 6.95
CC1=C2CC3=C(C)[C@H]4C[C@H]4[C@]3(C)C[C@@H]2OC1=O | < 4.60
C=C1[C@@H]2C[C@@H]2[C@]2(C)[C@@H]3CC4=C5[C@H](/C(=C(\C)C(=O)OC)C(=O)[C@H](O)[C@@]5(C)[C@@H]5C[C@H]45)[C@@]34OC(=O)C(C)=C4C[C@@H]12 | 5.82
CC1=C2C3=C4[C@](C)([C@@H]5C[C@@H]5[C@@]4(O)C[C@@H]4[C@]35OC(=O)C3=C5C[C@H]5[C@](O)(COC(=O)/C=C(\C)COC(=O)CCC(=O)OC3)[C@H]3C[C@H]3[C@]45C)[C@@H](O)[C@@]2(O)OC1=O | 5.15
CC1=C2[C@H]3[C@@H]4C(=C[C@@H]5[C@]36OC(=O)C(CO)=C6C[C@H]3[C@](O)(COC(=O)/C=C(\C)CO)[C@H]6C[C@H]6[C@]53C)[C@H]3C[C@H]3[C@]4(C)[C@@H](O)[C@@]2(O)OC1=O | 5.00
CC(=O)OC[C@H]1[C@H]2C[C@H]2[C@]2(C)C=C3OC(=O)C(CO)=C3C[C@@H]12 | < 4.60
COC(=O)/C(C)=C1\C(=O)[C@H](O)[C@]2(C)C3=C(C[C@@H]4[C@]5(OC(=O)C(COC(C)=O)=C5C[C@H]5[C@](O)(COC(=O)C=C(C)C)[C@H]6C[C@H]6[C@]45C)[C@H]31)[C@H]1C[C@H]12 | 6.07
COC(=O)/C(C)=C1\C(=O)[C@H](O)[C@]2(C)C3=C(C[C@@H]4[C@]5(OC(=O)C(C)=C5C[C@H]5[C@H](COC(C)=O)[C@H]6C[C@H]6[C@]45C)[C@H]31)[C@H]1C[C@H]12 | 5.74
COC(=O)/C(C)=C1\C(=O)[C@H](O)[C@]2(C)C3=C1[C@]14OC(=O)C5=C1C[C@H]1[C@](O)(COC(=O)/C=C(\C)COC(=O)CCC(=O)OC5)[C@H]5C[C@H]5[C@]1(C)[C@@H]4C[C@]3(OO)[C@H]1C[C@H]12 | 6.32
C[C@@H]1CC[C@H]2[C@@H](C)C(=O)O[C@@H]3O[C@@]4(C)CC[C@@H]1[C@]32OO4 [ARTEMISININ] | 8.40
CC1=C2C3=C4[C@](C)([C@@H]5C[C@@H]5[C@@]4(O)C[C@@H]4[C@]35OC(=O)C3=C5C[C@H]5[C@](O)(COC(=O)/C(C)=C/COC(=O)CCC(=O)OC3)[C@H]3C[C@H]3[C@]45C)[C@@H](O)[C@@]2(O)OC1=O [CHLORAMULTILIDE C] | < 4.60
C/C=C(\C)C(=O)OC[C@]1(O)[C@H]2C[C@H]2[C@]2(C)[C@@H]3C[C@@]4(O)C5=C(C6=C(C)C(=O)O[C@]6(O)[C@H](O)[C@@]5(C)[C@@H]5C[C@@H]54)[C@@]34OC(=O)C(CO)=C4C[C@@H]12 [CHLORAMULTILIDE D] | < 4.60
C/C=C(\C)C(=O)OC[C@]1(O)[C@H]2C[C@H]2[C@]2(C)[C@@H]3CC4=C5[C@H](/C(=C(\C)C(=O)OC)C(=O)[C@H](O)[C@@]5(C)[C@@H]5C[C@H]45)[C@@]34OC(=O)C(C)=C4C[C@@H]12 [SARCANDROLIDE A] | 6.49
